Experimental data from different studies.
Compare with care: the assays were run in different laboratories.
Target: Mu-type opioid receptor (Oprm1, Rattus norvegicus, UniProt P33535)

| SMILES | read-out | technique | setting | Ki [nM] |
| --- | --- | --- | --- | --- |
| Cc1ccccc1Cc1ccc2c(c1)CN(C(=O)[C@@H](N)Cc1c(C)cc(O)cc1C)CC2 | ligand displacement | radioligand | cell membranes | 2.5 |
| CCCC[C@@H](NC(=O)[C@@H](N)Cc1ccc(O)cc1)C(=O)NCC(=O)N[C@@H](Cc1ccc(F)cc1)C(=O)N(C)CCC[C@@]1(c2ccc(F)cc2)OCc2cc(C#N)ccc21 | cell-free assay |  |  | 16 |
| C[C@@H](NC(=O)C[C@@H](N)Cc1ccc(O)cc1)C(=O)NCC(=O)N[C@@H](Cc1ccccc1)C(=O)NNC(=O)[C@H](Cc1ccccc1)NC(=O)CNC(=O)[C@@H](C)NC(=O)C[C@@H](N)Cc1ccc(O)cc1 | ligand displacement | radioligand |  | 62 |
| NC(N)=Nc1ccc2[nH]c3c(c2c1)C[C@@]1(O)[C@H]2Cc4ccc(O)c5c4[C@@]1(CCN2CC1CC1)[C@H]3O5 | ligand displacement | radioligand | cell membranes | 9.04 |
| CCc1cccc(C)c1C[C@H](NC(=O)[C@@H](CCCNC(=N)N)NC(=O)[C@@H](N)Cc1c(C)cc(O)cc1C)C(=O)N[C@@H](CCCCN)C(N)=O | ligand displacement | radioligand | cell membranes | 0.0958 |
| CCCC[C@@H](NC(=O)[C@@H](N)Cc1c(C)cc(O)cc1C)C(=O)NCC(=O)N[C@@H](Cc1ccc(F)cc1)C(=O)N(C)CCC[C@@]1(c2ccc(F)cc2)OCc2cc(C#N)ccc21 | cell-free assay |  |  | 1 |
| Cc1cc(O)cc(C)c1C[C@H](C)C(=O)N[C@@H]1C/C=C/CC[C@@H](C(N)=O)NC(=O)[C@H](Cc2ccccc2)NC(=O)[C@H](Cc2ccccc2)NC1=O | ligand displacement | radioligand | cell membranes | 323 |
| Cc1cc(O)cc(C)c1C[C@H](N)C(=O)N1CCc2ccc(Cc3ccc(N)cc3)cc2C1 | ligand displacement | radioligand | cell membranes | 47 |
| Oc1cccc([C@]23CCC[C@H]([C@H]2O)N(CC=Cc2ccccc2)CC3)c1 | ligand displacement | radioligand |  | 0.74 |
| Cc1cc(C)c(C[C@H](NC(=O)[C@@H](CCCNC(=N)N)NC(=O)[C@@H](N)Cc2c(C)cc(O)cc2C)C(=O)N[C@@H](CCCCN)C(N)=O)c(C)c1 | ligand displacement | radioligand | cell membranes | 0.158 |
| Cc1cc(O)cc(C)c1C[C@H](N)C(=O)N1CCc2ccc(Cc3cccc([N+](=O)[O-])c3)cc2C1 | ligand displacement | radioligand | cell membranes | 3.1 |
| Cc1cc(O)cc(C)c1C[C@H](N)C(=O)N[C@H](CCCNC(=N)N)C(=O)N[C@@H](Cc1c(C)cccc1C(C)C)C(=O)N[C@@H](CCCCN)C(N)=O | ligand displacement | radioligand | cell membranes | 0.155 |
| C[C@@H](NC(=O)[C@@H](N)Cc1ccc(O)cc1)C(=O)NCC(=O)N[C@@H](Cc1ccccc1)C(=O)N(C)CCC[C@@]1(c2ccc(F)cc2)OCc2cc(C#N)ccc21 | cell-free assay |  |  | 88 |
| Cc1cc(O)cc(C)c1C[C@H](N)C(=O)N1CCc2ccc(Cc3cccc(N)c3)cc2C1 | ligand displacement | radioligand | cell membranes | 9.7 |
